From PubChem BioAssay
CYP2C19 inhib = blockers of cytochrome P450 2C19 activity – biochemical, luminescence, ADME assay, primary screen. P33261. CYP2C19 Supersomes, luciferin-H EGE luminescence, 30 min. inhibition, % at 5 µM. 96,000 tested, 21% active. AID 778, 2007;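 active = CYP2C19 inhibition above a set limit at 5 µM in the primary screen, cut at about 50% in these data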;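 also: plate controls were negative control wells for no effect and 2.5 mM tranylcypromine positive control for full effect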
CYP2C19 act = human CYP2C19 activators, primary screen, biochemical, luminescence; Cytochrome P450 2C19 (Homo sapiens), P33261; recombinant CYP2C19, luciferin-H EGE luminescence; hits give high values; 0 = fully inhibited enzyme, 1 = untreated enzyme; activation factor at 5 µM; 96,000 tested, under 10 active;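 active = activation factor of at least 2 at 5 µM in the primary screen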;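 also: 0 = wells with 2.5 mM tranylcypromine and 1 = vehicle-only wells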
Cav32 inh = Cav3.2 calcium influx blockers – cell-based, Fluo-4 calcium fluorescence, FDSS, MLSMR library, primary screen. Cav3.2-expressing cells; hits give low values. B-score at 10 µM. 100,000 tested, 4% active;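 active = single-dose well whose peak fluorescence ratio is a statistical outlier from its plate by either plate-standardised score or position-corrected B-score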
HIV Rev-RRE inh = HIV-1 Rev-RRE binding inhibitors, primary screen, biochemical, FRET, protein-RNA interaction. inhibition, % at 8 µM. 97,000 tested, 0.79% active. Rev peptide-RRE RNA binding. P05866;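 active = inhibition above the screen-wide mean plus 3 SD, cut at about 35% in these data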;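 also: 0% = median DMSO wells and 100% = median Neomycin B control wells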
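Assay system: Rev peptide and RRE RNA, both fluorescently labelled; times: 5 min preincubation and 15 min binding, 25 °C; detection: FRET, ex 480 nm, em 540 and 671 nm; read-out basis: % inhibition from 671/540 nm acceptor-to-donor ratio, scaled between controls; benchmarks: DMSO low control, neomycin B high control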
CYP2C9 inh = blockers of cytochrome P450 2C9 activity – biochemical, luminescence, ADME assay, primary screen. P11712. CYP2C9 Supersomes, luciferin-H conversion. inhibition, % at 5 µM. 96,000 tested, 20% active;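 active = blocking of liver enzyme CYP2C9 beyond about 50% at 5 µM, limit read from the data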
CYP2C9 act = human CYP2C9 activators, primary screen, biochemical, luminescence; recombinant CYP2C9, luciferin-H conversion; hits give high values; factor 1 = untreated enzyme, 0 = blocked; activation factor at 5 µM; 96,000 tested, 1.4% active; AID 1024, 2008;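 active = activation factor of 2 or more for CYP2C9 at a 5 µM dose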;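 also: 0 = sulfaphenazole-blocked wells and 1 = vehicle-only wells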
* hit, by the source's call. The list is not random: actives were taken first. Their share in the collection is about 27%.

What do the screens show for `O=C(COC(=O)C1CC1)Nc1ccc(OC(F)F)cc1`?
CYP2C19 inhib: 77.1*; CYP2C19 act: 0.2; Cav32 inh: 0.154; HIV Rev-RRE inh: 2.6; CYP2C9 inh: 15.5; CYP2C9 act: 0.8

Results for COc1cc(C(c2sc3nc(C)nn3c2O)N2CCc3ccccc3C2)cc(OC)c1OC (stereo unspecified) ?
CYP2C19 inhib: 83.7*; CYP2C19 act: 0.2; Cav32 inh: 1.39; CYP2C9 inh: 32.7; CYP2C9 act: 0.7

Results for CCS(=O)(=O)n1nc(-c2ccccc2)nc1SC ?
CYP2C19 inhib: 56.1*; CYP2C19 act: 0.4; Cav32 inh: 0.101; HIV Rev-RRE inh: 13.8; CYP2C9 inh: -11.4; CYP2C9 act: 1.1

How did C=CCn1c(CSc2nc3ccccc3s2)nnc1SCC(=O)NCc1cccnc1 do in these assays?
Cav32 inh: 0.785; HIV Rev-RRE inh: -4.9

Results for CCOC(=O)N1CCC(NC(=O)C2CCCN(Cc3nc(-c4cccc(Cl)c4)oc3C)C2)CC1 (stereo unspecified) ?
CYP2C19 inhib: 67.1*; CYP2C19 act: 0.3; Cav32 inh: -2.7; HIV Rev-RRE inh: 0.9; CYP2C9 inh: 53.9*; CYP2C9 act: 0.5

Results for COc1ccc(OC)c(C(=O)CSc2nc3c(c(=O)n(C)c(=O)n3C)n2C(C)C)c1 ?
CYP2C19 inhib: 44.7; CYP2C19 act: 0.6; Cav32 inh: 0.207; HIV Rev-RRE inh: 3.1; CYP2C9 inh: 54.1*; CYP2C9 act: 0.5

Results for CS(=O)(=O)N(Cc1ccccc1)c1ccc(C(=O)NC2CCCCC2O)cc1 (stereo unspecified) ?
CYP2C19 inhib: 51.9*; CYP2C19 act: 0.5; Cav32 inh: -0.381; HIV Rev-RRE inh: 2.6; CYP2C9 inh: 11.5; CYP2C9 act: 0.9

How did O=C(CSc1nnnn1-c1ccc2c(c1)OCCO2)N1CCc2ccccc21 do in these assays?
CYP2C19 inhib: 2.6; CYP2C19 act: 1; Cav32 inh: -0.548; HIV Rev-RRE inh: -2.0; CYP2C9 inh: -34.9; CYP2C9 act: 1.3

How did Cc1ccccc1OCC(=O)N(Cc1ccc(N(C)C)cc1)C1CCS(=O)(=O)C1 (stereo unspecified) do in these assays?
CYP2C19 inhib: 22.5; CYP2C19 act: 0.8; Cav32 inh: 0.291; HIV Rev-RRE inh: -0.3; CYP2C9 inh: 12.6; CYP2C9 act: 0.9

What do the screens show for `C=CCn1c(N)c(C(=O)Nc2ccccc2)c2nc3ccccc3nc21`?
CYP2C19 inhib: -6.8; CYP2C19 act: 1.1; Cav32 inh: -0.142; CYP2C9 inh: -5.7; CYP2C9 act: 1.1

How did COc1ccccc1C(=O)N1CCN(c2cccc(C(F)(F)F)c2)CC1 do in these assays?
CYP2C19 inhib: 92.4*; CYP2C19 act: 0.1; Cav32 inh: -2.06; HIV Rev-RRE inh: 2.2; CYP2C9 inh: 68.2*; CYP2C9 act: 0.3

How did CN1/C(=C\C=Nc2ccc3ccccc3c2)C(C)(C)c2ccccc21 do in these assays?
CYP2C19 inhib: 29.6; CYP2C19 act: 0.7; Cav32 inh: -9.43*; HIV Rev-RRE inh: 62.9*; CYP2C9 inh: 1.0; CYP2C9 act: 1

How did COc1ccc(Cl)cc1C(=O)NCC(c1ccco1)N1CCCC1 (stereo unspecified) do in these assays?
CYP2C19 inhib: 22.0; CYP2C19 act: 0.8; Cav32 inh: 0.666; HIV Rev-RRE inh: 1.9; CYP2C9 inh: -11.9; CYP2C9 act: 1.1

What do the screens show for `COc1cccc(C(=O)CSc2nnc(CNS(=O)(=O)c3ccc(C)cc3)n2C)c1`?
CYP2C19 inhib: -1.5; CYP2C19 act: 1; Cav32 inh: 0.568; HIV Rev-RRE inh: 3.6; CYP2C9 inh: 2.2; CYP2C9 act: 1

How did Cc1ccccc1NC1=C(Cl)C(=O)OC1NC(=O)c1ccccc1 (stereo unspecified) do in these assays?
CYP2C19 inhib: 60.7*; CYP2C19 act: 0.4; Cav32 inh: 0.714; HIV Rev-RRE inh: 11.9; CYP2C9 inh: 72.3*; CYP2C9 act: 0.3

Results for Clc1cccc(COn2c(-c3ccc(Cl)cc3Cl)nc3ncccc32)c1 ?
CYP2C19 inhib: 93.5*; CYP2C19 act: 0.1; Cav32 inh: -4.08*; HIV Rev-RRE inh: 15.2; CYP2C9 inh: 91.2*; CYP2C9 act: 0.1

Results for CN(C)c1ccc(C(=O)OCC(=O)Nc2ccc(S(N)(=O)=O)cc2)cc1 ?
CYP2C19 inhib: 1.2; CYP2C19 act: 1; Cav32 inh: 0.45; HIV Rev-RRE inh: -4.2; CYP2C9 inh: 9.2; CYP2C9 act: 0.9

How did CSc1ncc(Cl)c(C(=O)C(C#N)c2nc3c(C)cc(C)cc3c(=O)[nH]2)n1 (stereo unspecified) do in these assays?
Cav32 inh: -7.05*

Results for O=C(NCCCn1ccnc1)c1ccco1 ?
CYP2C19 inhib: 14.6; CYP2C19 act: 0.9; Cav32 inh: -0.988; HIV Rev-RRE inh: 10.5; CYP2C9 inh: 5.9; CYP2C9 act: 0.9

How did Cc1ccc(Nc2nc(N)nc(CN3CCN(C)CC3)n2)cc1C do in these assays?
CYP2C19 inhib: -17.2; CYP2C19 act: 1.2; Cav32 inh: 0.0964; HIV Rev-RRE inh: 8.7; CYP2C9 inh: -11.3; CYP2C9 act: 1.1

Results for CCN(CC)C(=O)N1CCN(S(=O)(=O)c2ccc(C)cc2)CC1 ?
CYP2C19 inhib: 30.1; CYP2C19 act: 0.7; Cav32 inh: 0.062; HIV Rev-RRE inh: -0.9; CYP2C9 inh: -37.8; CYP2C9 act: 1.4

Results for CCOC(=O)C(NC(=O)CC)(Nc1ccccc1OC)C(F)(F)F (stereo unspecified) ?
CYP2C19 inhib: 40.7; CYP2C19 act: 0.6; Cav32 inh: 1.09; HIV Rev-RRE inh: 0.3; CYP2C9 inh: 47.1; CYP2C9 act: 0.5

How did CCn1c(SCC(=O)NCc2ccccc2)nc2c(c1=O)SC(C)C2 (stereo unspecified) do in these assays?
CYP2C19 inhib: 30.2; CYP2C19 act: 0.7; Cav32 inh: 0.759; HIV Rev-RRE inh: 5.9; CYP2C9 inh: 61.2*; CYP2C9 act: 0.4

What do the screens show for `COc1ccc2c(c1)C(=O)N(c1ccccc1OC)C(=O)C2(C)C`?
CYP2C19 inhib: 83.9*; CYP2C19 act: 0.2; Cav32 inh: 0.277; HIV Rev-RRE inh: -2.8; CYP2C9 inh: 62.9*; CYP2C9 act: 0.4

How did Nc1ccccc1C#CCCCCO do in these assays?
Cav32 inh: 0.0392

Results for Brc1ccccc1-n1nnc(-c2nccs2)n1 ?
Cav32 inh: 0.425

Results for CCOC(=O)C1CCCN(C(=O)c2cccs2)C1 (stereo unspecified) ?
CYP2C19 inhib: 39.3; CYP2C19 act: 0.6; Cav32 inh: 0.484; HIV Rev-RRE inh: 4.3; CYP2C9 inh: 18.0; CYP2C9 act: 0.8
